Data from ChEMBL document CHEMBL1141377 (J Nat Prod, 2007).
pIC50: −log10 of the molar value. The source made the active and inactive calls. The calls are words filed in the database; no cut-off is given here.

Legend:
Homo sapiens = species: Homo sapiens; experiment: Inhibition of chymotrypsin up to 100 uM
20S proteasome = experiment: Inhibition of human 20S proteasome; format: subcellular
Trypsin (Homo sapiens) = Trypsin (Homo sapiens) (UniProt P07477+P07478+P35030); experiment: Inhibition of trypsin up to 100 uM; format: protein assay
[1] = Stability in neutral pH after 48 hrs; format: physicochemical; details: read-out: Stability
[2] = Stability in neutral pH after 24 hrs; format: physicochemical; details: read-out: Stability
How it was run: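 Compound solutions in 20% MeOH incubated in horse serum or water at pH 7 for 24 h. Recovery estimated by HPLC.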

MDA-MB-231 = experiment: Cytotoxicity against human MDA-MB-231 cell line; format: functional, cell-based
PBMC = experiment: Inhibition of LPS-induced TNFalpha production in human PBMC; format: functional, cell-based
How it was run: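 Human PBMC isolated from heparinized healthy-donor blood on 80% Percoll, washed twice in PBS, in RPMI1640 with 10% heat-inactivated FCS. Cells preincubated 1 h with compound or DMSO (final 0.1%), then stimulated with LPS (1 μg/mL). After overnight culture, supernatant TNF-α measured. IC50 reported.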

HCT-116 = experiment: Cytotoxicity against human HCT116 cell line; format: cell-based
NCI-H460 = experiment: Cytotoxicity against human H460 cell line; format: functional, cell-based
[3] = Stability in alkaline pH after 48 hrs; format: physicochemical; details: read-out: Stability

Structure (SMILES)	Activity (Homo sapiens)	pIC50 (20S proteasome)	Activity (Trypsin (Homo sapiens))	remaining at 48 h [1] [%]	remaining at 24 h [2] [%]	pIC50 (MDA-MB-231)	pIC50 (PBMC)	Activity (HCT-116) [nM]	pIC50 (NCI-H460)	remaining at 48 h [3] [%]
CCCCCC(O)[C@H]1C(=O)N[C@](C(=O)O)([C@@H](O)[C@@H]2C=CCCC2)[C@@]1(C)O (stereo partly specified) [CINNABARAMIDE D]	inactive	7.00	inactive							
CCCCCC[C@H]1C(=O)N[C@](C(=O)SC[C@H](NC(C)=O)C(=O)O)([C@@H](O)[C@@H]2C=CCCC2)[C@@]1(C)O [CINNABARAMIDE F]	inactive	8.22	inactive	> 90						
CCCCCC(O)[C@H]1C(=O)N[C@@]2([C@@H](O)[C@@H]3C=CCCC3)C(=O)O[C@@]12C (stereo partly specified) [CINNABARAMIDE B]	inactive	6.61	inactive		50					
CCCCCC[C@H]1C(=O)N[C@@]2(C[C@@H]3C=CCCC3)C(=O)O[C@@]12C [CINNABARAMIDE C]	inactive	7.92	inactive		50					
CCCCCC[C@H]1C(=O)N[C@@]2([C@@H](O)[C@@H]3C=CCCC3)C(=O)O[C@@]12C [CINNABARAMIDE A]	inactive	9.00	inactive		50	6.00	6.30	10	6.00	
CCCCCC[C@H]1C(=O)N[C@](C(=O)O)([C@@H](O)[C@@H]2C=CCCC2)[C@@]1(C)O [CINNABARAMIDE E]	inactive	6.87	inactive							
CCCCCC[C@H]1C(=O)N[C@](C(=O)SC[C@H](NC(C)=O)C(=O)OC)([C@@H](O)[C@@H]2C=CCCC2)[C@@]1(C)O [CINNABARAMIDE G]	inactive	9.22	inactive	90						45
